Data: ChEMBL document CHEMBL1149321, “Synthesis, radiosynthesis, and biological evaluation of carbon-11 and iodine-123 labeled 2beta-carbomethoxy-3beta-[4'-((Z)-2-haloethenyl)phenyl]tropanes: candidate radioligands for in vivo imaging of the serotonin transporter” (J Med Chem, 2004)

Key:
[1] = Ratio of radioactivity in hippocampus of rat brain to that of rat cerebellum after intravenous administration after 30 min; assay type: functional
Procedure, shortened: (§1)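 Male Sprague–Dawley rats (200–250 g) given ~20 μCi [123I] tracer iv in 0.2 mL 10% ethanol/saline under ketamine/xylazine; killed at 5, 30, 60, 120 min (n = 5; n = 4 at 120 min). Brain regions dissected, gamma counted, decay-corrected to %ID/g; regional uptake divided by cerebellum.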

Rattus norvegicus [2] = assay: Distribution of the radio labelled compound in hippocampus of rat brain after intravenous administration in presence of citalopram after 60 min; assay type: ADME, organism-based; conditions: in vivo, 1 h
Procedure, shortened: (§2)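 Male Sprague–Dawley rats (200–250 g) under ketamine/xylazine anaesthesia with tail-vein cannulas. Blocker or none given 15 min before ~20 μCi [123I] tracer iv in 0.2 mL 10% ethanol/saline; blocker dose 4 mg/kg.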

Rattus norvegicus [3] = assay: Distribution in cerebellum of rat brain after intravenous administration by using [123I]ZIET after 30 min; assay type: ADME, organism-based; conditions: in vivo, 0.5 h
Procedure, shortened: (§3)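 Male Sprague–Dawley rats (200–250 g), fed ad libitum, given ~20 μCi radiotracer iv via tail-vein cannula in 0.2 mL 10% ethanol/saline under ketamine/xylazine im anesthesia. Killed at 5, 30, 60 or 120 min (n = 5; n = 4 at 120 min). Brain regions dissected, weighed, gamma-counted with dose standards, decay-corrected; mean %ID/g ± SE.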

Rattus norvegicus [4] = assay: Distribution in hippocampus of rat brain after intravenous administration by using [123I]ZIET after 5 min; assay type: ADME, organism-based; conditions: in vivo; procedure, shortened: as §3
Rattus norvegicus [5] = assay: Distribution of the radio labelled compound in cerebellum of rat brain after intravenous administration in presence of citalopram after 60 min; assay type: ADME, organism-based; conditions: in vivo, 1 h; procedure, shortened: as §2
[6] = Ratio of radioactivity in rest of rat brain to that of rat cerebellum after intravenous administration after 5 min; assay type: functional; procedure, shortened: as §1
Rattus norvegicus [7] = assay: Distribution in hippocampus of rat brain after intravenous administration by using [123I]ZIET after 120 min; assay type: ADME, organism-based; conditions: in vivo, 2 h; procedure, shortened: as §3
[8] = Ratio of radioactivity in hypothalamus of rat brain to that of rat cerebellum after intravenous administration after 60 min; assay type: functional; procedure, shortened: as §1
Rattus norvegicus [9] = assay: Distribution of the radio labelled compound in cerebellum of rat brain after intravenous administration in presence of reboxetine after 60 min; assay type: ADME, organism-based; conditions: in vivo, 1 h; procedure, shortened: as §2
Rattus norvegicus [10] = assay: Distribution of the radio labelled compound in frontal cortex of rat brain after intravenous administration in absence of blocker after 60 min; assay type: ADME, organism-based; conditions: in vivo, 1 h; procedure, shortened: as §2
Rattus norvegicus [11] = assay: Distribution of the radio labelled compound in hypothalamus of rat brain after intravenous administration in presence of reboxetine after 60 min; assay type: ADME, organism-based; conditions: in vivo, 1 h; procedure, shortened: as §2
Rattus norvegicus [12] = assay: Distribution in hypothalamus of rat brain after intravenous administration by using [123I]ZIET after 120 min; assay type: ADME, organism-based; conditions: in vivo, 2 h; procedure, shortened: as §3
Rattus norvegicus [13] = assay: Distribution of the radio labelled compound in thyroid of rat brain after intravenous administration in absence of blocker after 60 min; assay type: ADME, organism-based, Thyroid gland; conditions: in vivo, 1 h; procedure, shortened: as §2
Rattus norvegicus [14] = assay: Distribution of the radio labelled compound in cerebellum of rat brain after intravenous administration in absence of blocker after 60 min; assay type: ADME, organism-based; conditions: in vivo, 1 h
Procedure, shortened: (§4)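 Male Sprague–Dawley rats (200–250 g), ketamine/xylazine anesthesia, tail-vein cannula. Blocker (4 mg/kg) or nothing given 15 min before iv [123I]ZIET in 10% ethanol/saline. Killed 60 min post-tracer.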

Rattus norvegicus [15] = assay: Distribution of the radio labelled compound in rest of rat brain after intravenous administration in presence of reboxetine after 60 min; assay type: ADME, organism-based; conditions: in vivo, 1 h; procedure, shortened: as §2
Rattus norvegicus [16] = assay: Distribution of the radio labelled compound in blood of rat brain after intravenous administration in presence of RTI-113 after 60 min; assay type: ADME, organism-based; conditions: in vivo, 1 h; procedure, shortened: as §4
Rattus norvegicus [17] = assay: Distribution of the radio labelled compound in hippocampus of rat brain after intravenous administration in presence of RTI-113 after 60 min; assay type: ADME, organism-based; conditions: in vivo, 1 h; procedure, shortened: as §2
Rattus norvegicus [18] = assay: Distribution in rest of rat brain after intravenous administration by using [123I]ZIET after 60 min; assay type: ADME, organism-based; conditions: in vivo, 1 h; procedure, shortened: as §3
Rattus norvegicus [19] = assay: Distribution of the radio labelled compound in hypothalamus of rat brain after intravenous administration in presence of RTI-113 after 60 min; assay type: ADME, organism-based; conditions: in vivo, 1 h; procedure, shortened: as §2
[20] = Ratio of radioactivity in striatum of rat brain to that of rat cerebellum after intravenous administration after 120 min; assay type: functional; procedure, shortened: as §1
Rattus norvegicus [21] = assay: Distribution of the radio labelled compound in frontal cortex of rat brain after intravenous administration in presence of RTI-113 after 60 min; assay type: ADME, organism-based; conditions: in vivo, 1 h; procedure, shortened: as §2
Rattus norvegicus [22] = assay: Distribution in hippocampus of rat brain after intravenous administration by using [123I]ZIET after 30 min; assay type: ADME, organism-based; conditions: in vivo, 0.5 h; procedure, shortened: as §3
Rattus norvegicus [23] = assay: Distribution of the radio labelled compound in occipital cortex of rat brain after intravenous administration in presence of citalopram after 60 min; assay type: ADME, organism-based; conditions: in vivo, 1 h; procedure, shortened: as §2
[24] = Ratio of radioactivity in rest of rat brain to that of rat cerebellum after intravenous administration after 120 min; assay type: functional; procedure, shortened: as §1
[25] = Ratio of radioactivity in frontal cortex of rat brain to that of rat cerebellum after intravenous administration after 120 min; assay type: functional; procedure, shortened: as §1
Rattus norvegicus [26] = assay: Distribution in blood […] after intravenous administration by using [123I]-ZIET after 60 min; assay type: ADME, organism-based; conditions: in vivo, 1 h; procedure, shortened: as §3
Rattus norvegicus [27] = assay: Distribution of the radio labelled compound in cerebellum of rat brain after intravenous administration in presence of RTI-113 after 60 min; assay type: ADME, organism-based; conditions: in vivo, 1 h; procedure, shortened: as §4
[28] = Ratio of radioactivity in frontal cortex of rat brain to that of rat cerebellum after intravenous administration after 30 min; assay type: functional; procedure, shortened: as §1
Rattus norvegicus [29] = assay: Distribution of the radio labelled compound in striatum of rat brain after intravenous administration in presence of citalopram after 60 min; assay type: ADME, organism-based; conditions: in vivo, 1 h; procedure, shortened: as §2
[30] = Ratio of radioactivity in occipital cortex of rat brain to that of rat cerebellum after intravenous administration after 60 min; assay type: functional; procedure, shortened: as §1
Rattus norvegicus [31] = assay: Distribution of the radio labelled compound in striatum of rat brain after intravenous administration in absence of blocker after 60 min; assay type: ADME, organism-based; conditions: in vivo, 1 h; procedure, shortened: as §2
Rattus norvegicus [32] = assay: Distribution in striatum of rat brain after intravenous administration by using [123I]ZIET after 60 min; assay type: ADME, organism-based; conditions: in vivo, 1 h; procedure, shortened: as §3
Rattus norvegicus [33] = assay: Distribution of the radio labelled compound in rest of rat brain after intravenous administration in absence of blocker after 60 min; assay type: ADME, organism-based; conditions: in vivo, 1 h; procedure, shortened: as §2
Rattus norvegicus [34] = assay: Distribution of the radio labelled compound in occipital cortex of rat brain after intravenous administration in presence of reboxetine after 60 min; assay type: ADME, organism-based; conditions: in vivo, 1 h; procedure, shortened: as §2
Rattus norvegicus [35] = assay: Distribution in rest of rat brain after intravenous administration by using [123I]ZIET after 120 min; assay type: ADME, organism-based; conditions: in vivo, 2 h; procedure, shortened: as §3
Rattus norvegicus [36] = assay: Distribution of the radio labelled compound in brainstem of rat brain after intravenous administration in presence of reboxetine after 60 min; assay type: ADME, organism-based; conditions: in vivo, 1 h; procedure, shortened: as §4
[37] = Ratio of radioactivity in brainstem of rat brain to that of rat cerebellum after intravenous administration after 120 min; assay type: functional; procedure, shortened: as §1
[38] = Ratio of radioactivity in hypothalamus of rat brain to that of rat cerebellum after intravenous administration after 120 min; assay type: functional; procedure, shortened: as §1
[39] = Ratio of radioactivity in occipital cortex of rat brain to that of rat cerebellum after intravenous administration after 30 min; assay type: functional; procedure, shortened: as §1
Rattus norvegicus [40] = assay: Distribution in thyroid of rat brain after intravenous administration by using [123I]ZIET after 5 min; assay type: ADME, organism-based, Thyroid gland; conditions: in vivo; procedure, shortened: as §3
Rattus norvegicus [41] = assay: Distribution in hippocampus of rat brain after intravenous administration by using [123I]ZIET after 60 min; assay type: ADME, organism-based; conditions: in vivo, 1 h; procedure, shortened: as §3
Rattus norvegicus [42] = assay: Distribution in rest of rat brain after intravenous administration by using [123I]ZIET after 30 min; assay type: ADME, organism-based; conditions: in vivo, 0.5 h; procedure, shortened: as §3
Rattus norvegicus [43] = assay: Distribution of the radio labelled compound in thyroid of rat brain after intravenous administration in presence of citalopram after 60 min; assay type: ADME, organism-based, Thyroid gland; conditions: in vivo, 1 h; procedure, shortened: as §2
Rattus norvegicus [44] = assay: Distribution of the radio labelled compound in brainstem of rat brain after intravenous administration in presence of RTI-113 after 60 min; assay type: ADME, organism-based; conditions: in vivo, 1 h; procedure, shortened: as §4

COC(=O)C1C(c2ccc(/C=C\[123I])cc2)CC2CCC1N2C (centres undefined)
Ratio [1]: 1.7 | Activity (Rattus norvegicus [2]): 0.17 | Activity (Rattus norvegicus [3]): 0.42 | Activity (Rattus norvegicus [4]): 0.38 | Activity (Rattus norvegicus [5]): 0.1 | Ratio [6]: 1.1 | Activity (Rattus norvegicus [7]): 0.47 | Ratio [8]: 2.6 | Activity (Rattus norvegicus [9]): 0.15 | Activity (Rattus norvegicus [10]): 0.53 | Activity (Rattus norvegicus [11]): 0.46 | Activity (Rattus norvegicus [12]): 0.6 | Activity (Rattus norvegicus [13]): 0.54 | Activity (Rattus norvegicus [14]): 0.15 | Activity (Rattus norvegicus [15]): 0.34 | Activity (Rattus norvegicus [16]): 0.24 | Activity (Rattus norvegicus [17]): 0.42 | Activity (Rattus norvegicus [18]): 0.54 | Activity (Rattus norvegicus [19]): 0.55 | Ratio [20]: 3.7 | Activity (Rattus norvegicus [21]): 0.49 | Activity (Rattus norvegicus [22]): 0.72 | Activity (Rattus norvegicus [23]): 0.2 | Ratio [24]: 2.8 | Ratio [25]: 3.4 | Activity (Rattus norvegicus [26]): 0.43 | Activity (Rattus norvegicus [27]): 0.13 | Ratio [28]: 2 | Activity (Rattus norvegicus [29]): 0.26 | Ratio [30]: 2.3 | Activity (Rattus norvegicus [31]): 0.42 | Activity (Rattus norvegicus [32]): 0.71 | Activity (Rattus norvegicus [33]): 0.37 | Activity (Rattus norvegicus [34]): 0.42 | Activity (Rattus norvegicus [35]): 0.39 | Activity (Rattus norvegicus [36]): 0.36 | Ratio [37]: 3 | Ratio [38]: 4.3 | Ratio [39]: 1.8 | Activity (Rattus norvegicus [40]): 0.08 | Activity (Rattus norvegicus [41]): 0.63 | Activity (Rattus norvegicus [42]): 0.66 | Activity (Rattus norvegicus [43]): 0.93 | Activity (Rattus norvegicus [44]): 0.35
